Experimental data gathered from unrelated publications.
Each line is one published result; the experiments were not run side by side.
MAP2K6: Dual specificity mitogen-activated protein kinase kinase 6 (MAP2K6, Homo sapiens, UniProt P52564)

Cc1ccc(Nc2nccc(N(C)c3ccc4c(C)n(C)nc4c3)n2)cc1S(N)(=O)=O  inhibition (MAP2K6; enzyme activity, inhibitor; 0.3 µM): -10%
O=C1Nc2ccc(Cl)cc2C1=Cc1cc(Cl)c(O)c(Cl)c1  remaining signal (MAP2K6; cell-free assay; 0.5 µM): 96.4%
COc1cc(Nc2cnc(C#N)c(O[C@H](C)CN(C)C)n2)ncc1-c1cnn(C)c1  remaining activity (MAP2K6; enzyme activity, inhibitor, radiometric; 1 µM): 71%
Cn1c2c(c3ccccc31)C(C#N)C(C)(C)NC2=O (stereo not shown)  ΔTm (MAP2K6; thermal stability, DSF; 10 µM): 0 °C
COc1cc2ncnc(Nc3ccc(F)c(Cl)c3)c2cc1OCCCN1CCOCC1  remaining signal (MAP2K6; cell-free assay; 0.5 µM): 90.1%
CN(C)C1CCN(CC#Cc2nn(C3CCCC3)c3nc(NCc4ccccc4)ncc23)C1 (stereo not shown)  inhibition (MAP2K6; enzyme activity, inhibitor, FRET; 1 µM): 6%
Cn1cc(Cl)c2c(Oc3c(F)cc(Nc4cc(Cl)nc(N)n4)cc3F)ccnc21  remaining binding (MAP2K6; cell-free assay, competition with immobilised ligand; 0.1 µM): 100%
O=C(Nc1cnn(-c2csc(C(=O)NC3COC3)c2)c1)Nc1ccccc1Cl  remaining activity (MAP2K6; enzyme activity, inhibitor; 5 µM): 96.4%
CCN(CC)CCNC(=O)c1c(C)[nH]c(/C=C2\C(=O)Nc3ccc(F)cc32)c1C  remaining signal (MAP2K6; cell-free assay; 0.5 µM): 75.9%
COc1cc(/C=C/C(=O)CC(=O)/C=C/c2ccc(O)c(OC)c2)ccc1O  activity vs control (MAP2K6; enzyme activity, inhibitor; 1 µM): 102%
C[S+]([O-])c1ccc(-c2nc(-c3ccncc3)c(-c3ccc(F)cc3)[nH]2)cc1 (stereo not shown)  remaining signal (MAP2K6; cell-free assay; 0.5 µM): 102%
CN1CC(Oc2cnc(C#N)cc2-c2ccn3nc(NC(=O)C4CC4)cc3c2)C1  inhibition (MAP2K6; enzyme activity, inhibitor; 1 µM): 21%
O=C1NC(=O)c2cc(Nc3ccc(F)cc3)c(Nc3ccc(F)cc3)cc21  remaining signal (MAP2K6; cell-free assay; 0.5 µM): 110%
COc1cc(Cl)c(C(=O)N[C@@H](CN[C@H]2CC[C@@H](N)CC2)Cc2ccc(C#N)cc2)cc1-c1ccc(CN[C@H](C)c2ccc(C)cc2)o1  remaining activity (MAP2K6; enzyme activity, inhibitor; 1 µM): 88%
Cc1c[nH]c2nccc(Oc3c(F)cc(Nc4cc(Cl)nc(N)n4)cc3F)c12  remaining binding (MAP2K6; cell-free assay, competition with immobilised ligand; 0.1 µM): 99%
Cn1c2c(Cl)c(Cl)ccc2c2cc[nH]c(=O)c21  ΔTm (MAP2K6; thermal stability, DSF; 10 µM): 0.2 °C
CNCc1ccc(-c2cc(-c3nc(-c4ccc(S(=O)(=O)C(C)C)cc4)cnc3N)on2)cc1  inhibition (MAP2K6; enzyme activity, inhibitor; 0.4 µM): 15%
CCN(CC)c1ccc(C2=NNC(=O)CC2C)cc1[N+](=O)[O-] (stereo not shown)  remaining activity (MAP2K6; enzyme activity, inhibitor; 10 µM): 97%
Nc1ncnc2occ(-c3ccc(NC(=O)Nc4cc(C(F)(F)F)ccc4F)cc3)c12  remaining signal (MAP2K6; cell-free assay, inhibitor; 20 µM): 58%
Cn1c2c(c3ccc(Cl)c(Cl)c31)C(C#N)C(C)(C)NC2=O (stereo not shown)  ΔTm (MAP2K6; thermal stability, DSF; 10 µM): 0.2 °C
CC(C)(C)c1nc(-c2cccc(NS(=O)(=O)c3c(F)cccc3F)c2F)c(-c2ccnc(N)n2)s1  remaining activity (Dual specificity mitogen-activated protein kinase kinase 6 (MAP2K6, Homo sapiens, UniProt P52564, S207D/T211D); enzyme activity, inhibitor, radiometric; 1 µM): 96%
C[C@H](c1ccc(F)cc1)N(Cc1cccc(C(=O)O)c1)C(=O)c1cnc2ccccc2c1  remaining binding (MAP2K6; cell-free assay, competition with immobilised ligand; 1 µM): 100%
Cc1ccc(NC(=O)c2ccc(C)c(C(F)(F)F)c2)cc1C#Cc1nn(C2CCC(O)CC2)c2ncnc(N)c12 (stereo not shown)  remaining signal (MAP2K6; cell-free assay; 10 µM): 43%
CNCc1ccccc1-c1csc([C@@H](C)Nc2nc(C)nc3cc(OC)c(OC)cc23)c1  remaining binding (MAP2K6; cell-free assay, competition with immobilised ligand; 1 µM): 86%
CNC(=O)c1cc(Oc2ccc(NC(=O)Nc3ccc(Cl)c(C(F)(F)F)c3)cc2)ccn1  inhibition (MAP2K6; enzyme activity, inhibitor; 10 µM): 99%
CCN1CCC2(CC1)NC(=O)c1c(c3ccc(Cl)c(Cl)c3n1C)C2C#N (racemic)  ΔTm (MAP2K6; thermal stability, DSF; 10 µM): 0 °C
CN(C)c1ncnc(-c2ccc3nc(Nc4cc(CN5CCN(C(=O)CC(F)(F)F)CC5)ccn4)[nH]c3c2)c1Cl  remaining binding (MAP2K6; cell-free assay, competition with immobilised ligand; 1 µM): 92%
CCCS(=O)(=O)Nc1ccc(F)c(C(=O)c2c[nH]c3ncc(-c4ccc(Cl)cc4)cc23)c1F  inhibition (MAP2K6; enzyme activity, inhibitor; 1 µM): < 10%
Cc1nc(Cc2cccc(C(F)(F)F)c2)sc1-c1ccc(C(N)=O)nc1  remaining binding (MAP2K6; cell-free assay, competition with immobilised ligand; 1 µM): 69%
COc1cc2ncnc(Nc3ccc(Oc4ccccc4)cc3C)c2cc1OC  inhibition (MAP2K6; enzyme activity, inhibitor; 1 µM): 3%
Cc1cc(-n2nc(Cc3cc(F)cc(C(F)(F)F)c3)nc2C)ccc1C(N)=O  remaining binding (MAP2K6; cell-free assay, competition with immobilised ligand; 1 µM): 83%
Cn1c2c(c3ccc(Cl)c(Cl)c31)C(C#N)C1(CCCCC1)NC2=O (racemic)  ΔTm (MAP2K6; thermal stability, DSF; 10 µM): 0.2 °C
C[C@@H]1CN(c2cc(-c3nn(C)c4ccc(OC5(C)CC5)cc34)ncn2)C[C@H](C)O1  remaining binding (MAP2K6; cell-free assay, competition with immobilised ligand; 1 µM): 89%
Cn1c(=O)n(-c2ccc(C(C)(C)C#N)cc2)c2c3cc(-c4cnc5ccccc5c4)ccc3ncc21  remaining activity (MAP2K6; enzyme activity, inhibitor; 10 µM): 93%
